# Screens: PubChem BioAssay, several laboratories
# Compounds with a hit are over-represented: about 4.8% of the library has one in this group of screens.
# PAFAH1B3 FP inh – PAFAH1B3 enzyme inhibitors, primary screen, biochemical, fluorescence polarization, human. recombinant PAFAH1B3, FP-rhodamine probe. inhibition, % at 3.39 µM. 0.28% of 340,000 active;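 active means inhibition above the screen-wide average of all tested compounds plus 3 SD, cut at about 25% in these data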
# Target sequence (Q15102 whole entry, looked up): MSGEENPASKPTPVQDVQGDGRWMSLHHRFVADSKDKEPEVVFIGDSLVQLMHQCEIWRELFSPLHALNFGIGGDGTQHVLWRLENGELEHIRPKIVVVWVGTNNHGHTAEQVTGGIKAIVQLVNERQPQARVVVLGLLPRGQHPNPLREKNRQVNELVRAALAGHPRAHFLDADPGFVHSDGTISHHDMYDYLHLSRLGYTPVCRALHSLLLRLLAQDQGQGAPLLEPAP
# PAFAH2 inh – PAFAH2 enzyme inhibitors, primary screen, biochemical, fluorescence polarization, human. AID 492956, 2010. recombinant PAFAH2, FP-rhodamine activity probe. inhibition, % at 3.39 µM. 0.99% of 340,000 active. Platelet-activating factor acetylhydrolase 2, cytoplasmic (Homo sapiens), Q99487;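 active means inhibition above the mean over all tested compounds plus 3 SD, cut at about 30% in these data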;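 further: inhibitors block probe labeling of enzyme so polarization drops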
# GRIN3A LBD mod – binders of NR3A ligand-binding domain, primary screen, biophysical, differential scanning fluorimetry, uHTS; Glutamate receptor ionotropic, NMDA 3A (GRIN3A) ligand-binding domain; NR3A LBD differential scanning fluorimetry, Tm shift; 0% = protein alone, 100% = glycine-bound protein; Tm shift relative to glycine control, % at 25 µM; 2.5% of 340,000 active; AID 1259313, 2017;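 active means melting temperature shift of at least 10% of the positive control shift, at one fixed dose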
# pPAFAH FP inh – pPAFAH enzyme inhibitors, primary screen, biochemical, fluorescence polarization, human | Platelet-activating factor acetylhydrolase (Homo sapiens), Q13093 | recombinant pPAFAH, FP-rhodamine probe fluorescence polarization | inhibition, % at 3.39 µM | 1.5% of 330,000 active | AID 463082, 2010;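 active means inhibition above the mean inhibition across the screen plus 3 SD, cut at about 25% in these data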;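 further: inhibitors block binding of the rhodamine activity-based probe so polarization drops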
# UCH37 inh – inhibitors of human UCH37 deubiquitinase, primary screen, biochemical, Ub-AMC cleavage, fluorescence; inhibition, % (no concentration beside the values); 0.33% of 330,000 active; AID 588478, 2011; Ubiquitin carboxyl-terminal hydrolase isozyme L5 (Homo sapiens), Q9Y5K5; purified proteasome/UCH37;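 active means mean inhibition over replicate wells above about 20%, limit read from the data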
#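 Test system – human UCH37 enzyme supplied as purified proteasome complex · Incubation – 30 min preincubation with enzyme, 25 min cleavage at room temperature · Detection – AMC fluorescence from Ub-AMC cleavage, excitation 355 nm, emission 460 nm · Benchmarks – no-proteasome wells (full inhibition) and compound-free wells (no inhibition)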
# PAFAH1B2 FP inh – PAFAH1B2 enzyme inhibitors, primary screen, biochemical, fluorescence polarization, human; recombinant PAFAH1B2, FP-rhodamine activity probe; inhibition, % at 3.39 µM; 1.2% of 340,000 active; AID 492953, 2010;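 active means inhibition above the mean of all tested compounds plus 3 SD, cut at about 24% in these data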
# Target sequence (P68402 whole entry, looked up): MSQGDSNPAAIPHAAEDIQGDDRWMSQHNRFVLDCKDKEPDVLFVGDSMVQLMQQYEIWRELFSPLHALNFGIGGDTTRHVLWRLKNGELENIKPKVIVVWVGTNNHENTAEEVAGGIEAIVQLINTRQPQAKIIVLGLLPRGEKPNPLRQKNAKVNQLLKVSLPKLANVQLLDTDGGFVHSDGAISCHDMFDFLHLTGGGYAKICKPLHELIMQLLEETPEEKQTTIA
# A number is an active result; - = inactive; . = no result given.
SMILES,PAFAH1B3 FP inh,PAFAH2 inh,GRIN3A LBD mod,pPAFAH FP inh,UCH37 inh,PAFAH1B2 FP inh
O=C(Nc1ccc2c(c1)Cc1ccccc1-2)c1cc2ccccc2o1,-,-,-,-,-,-
O=C(CC(=O)Nc1ccc(Cl)c(Cl)c1)NN=Cc1ccc(O)cc1,.,.,.,.,-,.
NS(=O)(=O)c1ccc(NC(CNS(=O)(=O)c2ccccc2)c2ccccc2)cc1 (centres undefined),-,-,-,-,-,-
O=C(O)C1C2C=CC3(CN(c4cccc(C(F)(F)F)c4)C(=O)C13)O2 (centres undefined),-,-,11,-,-,25
COc1ccc(NC(=O)c2ccc(NC(=O)CN3CCN(c4ccc(O)cc4)CC3)cc2)cc1,-,-,17,.,.,-
CC(=O)c1ccc(NC(=S)NC2CCCC(C)C2C)cc1 (centres undefined),-,-,-,33.8,-,-
Cc1nc2cc(C(=O)O)ccc2n1-c1ccc(F)cc1F,-,-,15,-,-,-
CN(C)c1ccc(C=NNC(=O)CCc2nc3ccccc3[nH]2)cc1,.,.,.,.,-,.
COC(=O)C1C2C=CC3(CN(CCc4ccccc4)C(=O)C13)O2 (centres undefined),-,-,-,-,-,-
COC(=O)c1ccccc1S(=O)(=O)C(C)(C)C,-,-,-,-,-,-
COc1ccc(Cl)cc1NC(=O)CC(C)=NNC(=O)c1ccccc1[N+](=O)[O-],.,.,.,.,-,.
O=C(Cc1nnc(NC(=O)Nc2ccccc2)s1)Nc1ccccc1,.,.,12,-,-,.
N/C(=N\OC(=O)Nc1ccccc1)c1ncc([N+](=O)[O-])s1,-,-,36,-,.,-
Cc1ccc(C(=O)c2oc3ccccc3c2NC(=O)c2cc(-c3cc(C)ccc3O)n[nH]2)cc1,-,-,22.3,-,-,-
Clc1ccc2c(N/N=C/c3cccc(Br)c3)ccnc2c1,-,-,15,-,.,-
Cc1ccc(-c2[nH]ncc2C=Nn2c(COc3ccccc3)nc3ccccc3c2=O)cc1,.,.,.,.,-,.
O=C(CN1CCN(c2ccc(O)cc2)CC1)Nc1ccc(SC(F)F)cc1,-,-,-,33,-,-
COc1ccc(-c2csc(NC(=S)NC(=O)c3ccccc3)n2)cc1Br,.,.,39.8,-,-,.
CC1(C)OC(c2ccccc2)=C/C(=C/C=NNC(=O)c2ccncc2)O1,.,.,.,.,-,.
CC(=NNC(=O)C(O)(c1ccccc1)c1ccccc1)c1ccc(NC(=O)CCCC(=O)O)cc1,.,.,.,.,-,.
C=CCn1c(SCC(=O)c2cccs2)nnc1-c1cccc(OC)c1,-,-,-,-,-,-
CN(C)S(=O)(=O)c1cc(NC(=O)COC(=O)C2COc3ccccc3O2)ccc1Cl (centres undefined),-,-,-,-,-,-
Oc1ccc(/C=N/NC(=S)NCc2ccco2)cc1,-,-,-,-,.,-
COc1cccc(C2Nc3c(F)cc(Br)cc3C3C=CCC32)c1OC (centres undefined),-,-,-,-,-,-
CC(=O)c1cc(C#N)c(SCc2ccccc2)nc1C,-,-,15,-,-,-
SMILES,PAFAH1B3 FP inh,PAFAH2 inh,GRIN3A LBD mod,pPAFAH FP inh,UCH37 inh,PAFAH1B2 FP inh
COc1ccc(S(=O)(=O)/N=C2/NC(=O)/C(=C/c3ccco3)S2)cc1,-,-,-,32,-,-
CC(C)N1CCc2c(sc(NC(=O)c3cc4cc([N+](=O)[O-])ccc4s3)c2C(N)=O)C1,-,-,10,.,-,-
C=CCNC(=O)/C(C#N)=C/c1ccccc1Cl,-,-,-,-,-,-
Cc1ccc(NS(=O)(=O)c2cc(C(=O)OCC(=O)NCC3CCCO3)ccc2C)cc1 (centres undefined),-,-,-,34,-,-
CCCc1c(C(=O)NN=Cc2ccc(C)s2)nnn1-c1nonc1N,.,.,.,.,-,.
O=C(O)CN1C(=O)/C(=C\c2cccc(OCc3ccccc3)c2)SC1=S,-,-,-,-,-,-
CCOc1ccc2ccccc2c1C=NNC(=O)CNC(=O)c1ccccc1F,.,.,.,.,-,.
CCOc1ccc(-c2cc(C(=O)NN=C(C)c3cccnc3)c3ccccc3n2)c(OCC)c1,.,.,.,.,-,.
N#CC[C@H](Cc1ccccc1)N1CC[C@@H](NC(=O)OCc2ccccc2)CCC1=O,-,-,-,-,23,-
COc1cc(C=NNC(N)=O)ccc1OCC(=O)Nc1cc(C)c(C)cc1Br,.,.,.,.,-,.
COc1cccc(NC(=O)c2cccc(Cl)c2)c1,-,-,28,-,-,-
O=C(N[C@@H](Cc1ccccc1)C(=O)OCc1ccccc1)c1nc[nH]c1C(=O)NCc1ccccc1,-,-,-,33.2,-,-
O=C(N/N=C/C=C/c1ccccc1)c1ccncc1,-,-,25,-,.,-
Cc1cc2nc(CCN(Cc3cccnc3)C(=S)Nc3ccccc3)[nH]c2cc1C,-,-,-,-,-,-
Cc1ccccc1-c1nc(CS(=O)CC(=O)NCCc2ccc(Cl)cc2)c(C)o1 (centres undefined),-,-,489,-,-,-
CC(=NNC(=O)c1cc2c(s1)CCC(C)C2)c1ccncc1 (centres undefined),.,.,.,.,-,.
COC(=O)C1CCN(C(=O)COC(=O)c2ccc3[nH]c4c(c3c2)CCCC4)CC1,-,-,-,-,-,-
O=C(N/N=C/c1ccc(Cl)cc1)c1sccc1OCc1ccc(F)cc1,-,-,21.8,-,.,-
Cc1ccc(C)c2sc(NC(=O)C3CC3)nc12,-,-,-,-,-,-
N#CCC(CNc1ncc(C(F)(F)F)cc1Cl)OC(=O)c1ccc(Cl)cc1Cl (centres undefined),-,-,14.2,-,-,-
Cc1cccc(/C=C2/S/C(=N/N=C3CC4CCC3(C)C4(C)C)NC2=O)c1 (centres undefined),.,.,.,.,-,.
O=C(NN=Cc1cc([N+](=O)[O-])ccc1O)c1cccc(N2CCCC2=O)c1,.,.,.,.,-,.
O=C(N/N=C/c1ccc(F)cc1)c1ccccc1,-,-,-,-,.,-
